Results reported in ChEMBL document CHEMBL4321796, “Proteolysis Targeting Chimeras for the Selective Degradation of Mcl-1/Bcl-2 Derived from Nonselective Target Binding Ligands” (J Med Chem, 2019).
Calls of active or inactive are those of the source. The rule behind the calls is not given here.

Columns and labels:
[1] = biological target: T1, Protein cereblon/Induced myeloid leukemia cell differentiation protein Mcl-1 (Homo sapiens, UniProt Q07820+Q96SW2); assay: Induction of CRBN-mediated Mcl-1 degradation in human HeLa cells assessed as relative abundance at 10 uM measured at 2 hrs by Western blot analysis (reference value: 1); type: cell-based
How it was run: (§1)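 HeLa cells in DMEM with 10% FBS, exposed to 10 µM compound over a 0–24 h time course. Mcl-1 and Bcl-2 detected by immunoblot (NP-40 lysis, BCA-equalized SDS-PAGE, PVDF, ECL) and quantified relative to DMSO control; mean ± s.d., n=3 independent samples.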

[2] = biological target: T1, Protein cereblon/Induced myeloid leukemia cell differentiation protein Mcl-1; assay: Induction of CRBN-mediated Mcl-1 degradation in human HeLa cells assessed as Mcl-1 level at 10 uM after 12 hrs by Western blot analysis relative to control; type: cell-based
[3] = biological target: T1, Protein cereblon/Induced myeloid leukemia cell differentiation protein Mcl-1; assay: Induction of CRBN-mediated Mcl-1 degradation in human HeLa cells assessed as relative abundance at 0.1 uM after 12 hrs by Western blot analysis (reference value: 1); type: cell-based
[4] = biological target: T1, Protein cereblon/Induced myeloid leukemia cell differentiation protein Mcl-1; assay: Induction of CRBN-mediated Mcl-1 degradation in human HeLa cells at 10 uM pretreated with CRBN inhibitor pomalidomide followed by compound addition by Western blot analysis; type: cell-based
[5] = biological target: T2, Protein cereblon/Apoptosis regulator Bcl-2 (Homo sapiens, UniProt P10415+Q96SW2); assay: Induction of CRBN-mediated Bcl-2 degradation in human HeLa cells assessed as relative abundance at 3 uM after 12 hrs by Western blot analysis (reference value: 1); type: cell-based
[6] = biological target: T2, Protein cereblon/Apoptosis regulator Bcl-2; assay: Induction of CRBN-mediated Bcl-2 degradation in human HeLa cells assessed as relative abundance at 10 uM measured at 24 hrs by Western blot analysis (reference value: 1); type: cell-based; how it was run: as §1
[7] = biological target: T2, Protein cereblon/Apoptosis regulator Bcl-2; assay: Induction of CRBN-mediated Bcl-2 degradation in human HeLa cells assessed as relative abundance at 10 uM measured at 2 hrs by Western blot analysis (reference value: 1); type: cell-based; how it was run: as §1
[8] = biological target: T1, Protein cereblon/Induced myeloid leukemia cell differentiation protein Mcl-1; assay: Induction of CRBN-mediated Mcl-1 degradation in human HeLa cells assessed as relative abundance at 3 uM after 12 hrs by Western blot analysis (reference value: 1); type: cell-based
[9] = biological target: Protein cereblon/Bcl-2-like protein 1 (Homo sapiens) (UniProt Q07817+Q96SW2); assay: Induction of CRBN-mediated Bcl-xl degradation in human HeLa cells at 10 uM incubated for 12 hrs by Western blot analysis; type: cell-based
[10] = biological target: T1, Protein cereblon/Induced myeloid leukemia cell differentiation protein Mcl-1; assay: Induction of CRBN-mediated Mcl-1 degradation in human HeLa cells at 10 uM pretreated with proteasome inhibitor MG-132 followed by compound addition by Western blot analysis; type: cell-based
[11] = biological target: Protein cereblon/E3 ubiquitin-protein ligase Mdm2 (Homo sapiens) (UniProt Q00987+Q96SW2); assay: Induction of CRBN-mediated MDM2 degradation in human HeLa cells at 10 uM incubated for 12 hrs by Western blot analysis; type: cell-based
[12] = biological target: T2, Protein cereblon/Apoptosis regulator Bcl-2; assay: Induction of CRBN-mediated Bcl-2 degradation in human HeLa cells assessed as relative abundance at 10 uM after 12 hrs by Western blot analysis (reference value: 1); type: cell-based
[13] = biological target: T1, Protein cereblon/Induced myeloid leukemia cell differentiation protein Mcl-1; assay: Induction of CRBN-mediated Mcl-1 degradation in human HeLa cells assessed as relative abundance at 10 uM measured at 8 hrs by Western blot analysis (reference value: 1); type: cell-based; how it was run: as §1
[14] = biological target: T2, Protein cereblon/Apoptosis regulator Bcl-2; assay: Induction of CRBN-mediated Bcl-2 degradation in human HeLa cells assessed as relative abundance at 0.1 uM after 12 hrs by Western blot analysis (reference value: 1); type: cell-based
[15] = biological target: T1, Protein cereblon/Induced myeloid leukemia cell differentiation protein Mcl-1; assay: Induction of CRBN-mediated Mcl-1 degradation in human HeLa cells at 10 uM pretreated with Bcl-2 inhibitor Nap-1 followed by compound addition by Western blot analysis; type: cell-based
[16] = biological target: T1, Protein cereblon/Induced myeloid leukemia cell differentiation protein Mcl-1; assay: Induction of CRBN-mediated Mcl-1 degradation in human HeLa cells at 10 uM by Western blot analysis; type: cell-based; details: TDE = time-dependent effect
NCI-H23 = assay: Cytotoxicity against human H23 cells incubated for 24 hrs by CCK8 assay; type: functional, cell-based
How it was run: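 H23 cells seeded at 4 × 10^4 per mL in RPMI with 10% FBS, L-glutamine and pen/strep. Treated 24 h at various concentrations or with DMSO vehicle (0.05%). Viability read by CCK8 and normalized against cell-free background and untreated cultures; mean ± s.e.m., n=3.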

[17] = biological target: T1, Protein cereblon/Induced myeloid leukemia cell differentiation protein Mcl-1; assay: Induction of CRBN-mediated Mcl-1 degradation in human HeLa cells assessed as relative abundance at 10 uM measured at 24 hrs by Western blot analysis (reference value: 1); type: cell-based; how it was run: as §1
[18] = biological target: T2, Protein cereblon/Apoptosis regulator Bcl-2; assay: Induction of CRBN-mediated Bcl-2 degradation in human HeLa cells assessed as relative abundance at 0.3 uM after 12 hrs by Western blot analysis (reference value: 1); type: cell-based
[19] = biological target: T1, Protein cereblon/Induced myeloid leukemia cell differentiation protein Mcl-1; assay: Induction of CRBN-mediated Mcl-1 degradation in human HeLa cells assessed as decrease in Mcl-1 level at 1 uM after 12 hrs by Western blot analysis relative to control; type: cell-based; design: scale not given: the % may be the effect or the level left
[20] = biological target: Induced myeloid leukemia cell differentiation protein Mcl-1 (Homo sapiens, UniProt Q07820); assay: Inhibition of biotinylated Bim peptide (81 to 106 residues) binding to His-tagged human Mcl-1 expressed in Escherichia coli BL21 (DE3) cells preincubated for 1 hr followed by biotinylated Bim peptide addition measured after 2 hrs by ELISA
How it was run: (§2)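 Inhibitor serially diluted (100–0.1 µM) from 10 mM DMSO stock, preincubated 1 h with 200 nM His-tagged protein in PBS (final DMSO 4%), then added 2 h to streptavidin plates holding biotin-Bim (plated at 0.09 mg/mL). Incubations at 4 °C. Detection with HRP anti-His, TMB 30 min, H2SO4 stop, A450. IC50 averaged from three independent experiments, with SD.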

[21] = biological target: T1, Protein cereblon/Induced myeloid leukemia cell differentiation protein Mcl-1; assay: Induction of CRBN-mediated Mcl-1 degradation in human HeLa cells at 10 uM measured at 12 hrs by Western blot analysis relative to control; type: cell-based; how it was run: as §1
[22] = biological target: Apoptosis regulator Bcl-2 (Homo sapiens, UniProt P10415); assay: Inhibition of biotinylated Bim peptide (81 to 106 residues) binding to His-tagged human Bcl-2 expressed in Escherichia coli BL21 (DE3) cells preincubated for 1 hr followed by biotinylated Bim peptide addition measured after 2 hrs by ELISA; how it was run: as §2
[23] = biological target: T2, Protein cereblon/Apoptosis regulator Bcl-2; assay: Induction of CRBN-mediated Bcl-2 degradation in human HeLa cells assessed as relative abundance at 10 uM measured at 8 hrs by Western blot analysis (reference value: 1); type: cell-based; how it was run: as §1
[24] = biological target: T1, Protein cereblon/Induced myeloid leukemia cell differentiation protein Mcl-1; assay: Induction of CRBN-mediated Mcl-1 degradation in human HeLa cells assessed as relative abundance at 0.3 uM after 12 hrs by Western blot analysis (reference value: 1); type: cell-based
[25] = biological target: T2, Protein cereblon/Apoptosis regulator Bcl-2; assay: Induction of CRBN-mediated Bcl-2 degradation in human HeLa cells assessed as relative abundance at 10 uM measured at 20 hrs by Western blot analysis (reference value: 1); type: cell-based; how it was run: as §1
[26] = biological target: T1, Protein cereblon/Induced myeloid leukemia cell differentiation protein Mcl-1; assay: Induction of CRBN-mediated Mcl-1 degradation in human HeLa cells after 12 hrs by Western blot analysis; type: cell-based
[27] = biological target: T2, Protein cereblon/Apoptosis regulator Bcl-2; assay: Induction of CRBN-mediated Bcl-2 degradation in human HeLa cells assessed as relative abundance at 10 uM measured at 16 hrs by Western blot analysis (reference value: 1); type: cell-based; how it was run: as §1

T2 sequence (P10415 whole entry, looked up): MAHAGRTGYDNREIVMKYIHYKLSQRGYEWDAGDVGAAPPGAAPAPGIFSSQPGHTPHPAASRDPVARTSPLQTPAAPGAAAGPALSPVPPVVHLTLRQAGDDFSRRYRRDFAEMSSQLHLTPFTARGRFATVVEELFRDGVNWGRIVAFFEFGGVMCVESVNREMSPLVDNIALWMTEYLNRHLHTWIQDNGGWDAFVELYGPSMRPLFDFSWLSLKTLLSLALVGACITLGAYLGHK
T2 sequence (Q96SW2 whole entry, looked up): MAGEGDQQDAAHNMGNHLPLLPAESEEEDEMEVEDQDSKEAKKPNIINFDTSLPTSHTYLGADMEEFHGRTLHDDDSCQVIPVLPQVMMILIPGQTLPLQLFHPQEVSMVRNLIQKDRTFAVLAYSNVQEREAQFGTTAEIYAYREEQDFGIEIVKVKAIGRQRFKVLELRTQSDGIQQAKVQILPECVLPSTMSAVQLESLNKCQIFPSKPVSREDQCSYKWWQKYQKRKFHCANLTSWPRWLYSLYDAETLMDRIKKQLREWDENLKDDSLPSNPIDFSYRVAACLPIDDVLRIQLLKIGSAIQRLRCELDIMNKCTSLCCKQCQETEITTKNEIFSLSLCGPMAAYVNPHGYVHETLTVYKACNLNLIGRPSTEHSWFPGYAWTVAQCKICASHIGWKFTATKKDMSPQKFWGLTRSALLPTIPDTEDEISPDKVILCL
T1 sequence (Q07820 whole entry, looked up): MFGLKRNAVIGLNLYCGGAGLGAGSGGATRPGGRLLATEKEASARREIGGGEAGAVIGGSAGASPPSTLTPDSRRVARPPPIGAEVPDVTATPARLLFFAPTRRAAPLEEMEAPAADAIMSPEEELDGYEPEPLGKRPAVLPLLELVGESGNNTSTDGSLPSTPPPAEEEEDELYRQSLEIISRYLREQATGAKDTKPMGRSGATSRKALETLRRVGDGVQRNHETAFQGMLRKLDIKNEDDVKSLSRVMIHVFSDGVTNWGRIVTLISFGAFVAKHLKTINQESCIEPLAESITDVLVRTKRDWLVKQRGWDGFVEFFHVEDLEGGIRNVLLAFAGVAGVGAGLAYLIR
T1 sequence (Q96SW2 whole entry, looked up): as the sequence (Q96SW2 whole entry, looked up) above
Apoptosis regulator Bcl-2, sequence (P10415 whole entry, the tested form may be a part): as the sequence (P10415 whole entry, looked up) above
Protein cereblon/Bcl-2-like protein 1 (Homo sapiens), sequence (Q07817 whole entry, looked up): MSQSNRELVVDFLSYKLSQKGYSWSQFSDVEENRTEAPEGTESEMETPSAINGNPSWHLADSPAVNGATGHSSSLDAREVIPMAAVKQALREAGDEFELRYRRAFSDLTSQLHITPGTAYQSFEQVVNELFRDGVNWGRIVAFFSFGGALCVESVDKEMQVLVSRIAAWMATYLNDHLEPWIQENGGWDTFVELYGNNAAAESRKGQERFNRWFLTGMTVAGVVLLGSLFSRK
Protein cereblon/Bcl-2-like protein 1 (Homo sapiens), sequence (Q96SW2 whole entry, looked up): as the sequence (Q96SW2 whole entry, looked up) above
Induced myeloid leukemia cell differentiation protein Mcl-1, sequence (Q07820 whole entry, the tested form may be a part): as the sequence (Q07820 whole entry, looked up) above
Protein cereblon/E3 ubiquitin-protein ligase Mdm2 (Homo sapiens), sequence (Q00987 whole entry, looked up): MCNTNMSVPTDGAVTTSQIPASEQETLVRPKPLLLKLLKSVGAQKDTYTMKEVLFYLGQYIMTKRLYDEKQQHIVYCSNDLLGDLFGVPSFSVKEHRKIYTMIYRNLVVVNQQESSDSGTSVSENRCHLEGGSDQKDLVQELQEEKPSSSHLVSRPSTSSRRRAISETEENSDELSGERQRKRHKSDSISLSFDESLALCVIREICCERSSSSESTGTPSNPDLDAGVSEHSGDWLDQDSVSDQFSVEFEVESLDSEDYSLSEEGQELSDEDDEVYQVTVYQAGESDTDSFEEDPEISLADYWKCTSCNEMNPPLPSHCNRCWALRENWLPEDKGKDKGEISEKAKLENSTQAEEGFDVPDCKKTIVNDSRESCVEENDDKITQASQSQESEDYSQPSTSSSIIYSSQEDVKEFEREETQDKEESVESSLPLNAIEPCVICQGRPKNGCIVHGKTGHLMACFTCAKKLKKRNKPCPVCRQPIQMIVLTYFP
Protein cereblon/E3 ubiquitin-protein ligase Mdm2 (Homo sapiens), sequence (Q96SW2 whole entry, looked up): as the sequence (Q96SW2 whole entry, looked up) above

fold change (FC) [1]: 1.1
Activity [2]: < 10%
fold change (FC) [3]: 1.1
Activity [4]: inactive
fold change (FC) [5]: 1
fold change (FC) [6]: 0.9
fold change (FC) [7]: 1.1
fold change (FC) [8]: 0.1
Activity [9]: inactive
Activity [10]: inactive
Activity [11]: inactive
fold change (FC) [12]: 0.8 to 1
fold change (FC) [13]: 0.7
fold change (FC) [14]: 0.9
Activity [15]: inactive
Activity [16]: Tde
fold change (FC) [17]: 0.9
fold change (FC) [18]: 1
Activity [19]: 70%
IC50 [20]: 780 nM
Activity [21]: 80%
IC50 [22]: 540 nM
fold change (FC) [23]: 1
fold change (FC) [24]: 0.9
fold change (FC) [25]: 1
Activity [26]: Dose-dependent effect
fold change (FC) [27]: 1
Compound: O=C(CCCCC(=O)NCCN1C(=O)c2cccc3c(Sc4ccc(Br)cc4)ccc(c23)C1=O)NCCCCCCNc1cccc2c1C(=O)N(C1CCC(=O)NC1=O)C2=O (stereo not drawn)
Activity (NCI-H23): Active
